Results taken from ChEMBL document CHEMBL3808340, “Development of Novel 1,2,3,4-Tetrahydroquinoline Scaffolds as Potent NF-κB Inhibitors and Cytotoxic Agents” (ACS Med Chem Lett, 2016).
pIC50: −log10 of the molar value.

Key:
RAW264.7 = assay: Inhibition of LPS-induced NFkappaB (unknown origin) transcriptional activity expressed in mouse RAW264.7 cells at 100 uM incubated for 16 hrs by SEAP based reporter gene assay relative to control; type: cell-based
[1] = Inhibition of LPS-induced NFkappaB (unknown origin) transcriptional activity expressed in mouse RAW264.7 cells incubated for 16 hrs by SEAP based reporter gene assay; type: cell-based; details: RAW264.7, 16 h
NCI-H23 = assay: Cytotoxicity against human NCI-H23 cells after 72 hrs by sulforhodamine B assay; type: functional; details: NCI-H23, 72 h
In short: (§1)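 Sulforhodamine B staining following the NCI (USA) protocol was used to estimate cell number indirectly in six human cancer lines. GI50 is the concentration giving a 50% decrease in net cell growth, reported as the mean of three experiments.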

ACHN = assay: Cytotoxicity against human ACHN cells after 72 hrs by sulforhodamine B assay; type: functional; in short: as §1
MDA-MB-231 = assay: Cytotoxicity against human MDA-MB-231 cells after 72 hrs by sulforhodamine B assay; type: functional; details: MDA-MB-231, 72 h; in short: as §1
[2] = Cytotoxicity against human PC3 cells after 72 hrs by sulforhodamine B assay; type: functional; details: PC-3, 72 h; in short: as §1
[3] = Cytotoxicity against human NUGC3 cells after 72 hrs by sulforhodamine B assay; type: functional; details: NUGC-3, 72 h; in short: as §1
[4] = Cytotoxicity against human HCT15 cells after 72 hrs by sulforhodamine B assay; type: functional; details: HCT-15, 72 h; in short: as §1
Homo sapiens [5] = species: Homo sapiens; assay: Potency index, ratio of PDTC IC50 to compound IC50 for LPS-induced NFkappaB (unknown origin) transcriptional activity expressed in mouse RAW264.7 cells; type: cell-based
Homo sapiens [6] = species: Homo sapiens; assay: Potency index, ratio of KL-1156 IC50 to compound IC50 for LPS-induced NFkappaB (unknown origin) transcriptional activity expressed in mouse RAW264.7 cells; type: cell-based

| Compound | pIC50 [1] | inhibition (RAW264.7) [%] | GI50 (NCI-H23) [µM] | GI50 (ACHN) [µM] | GI50 (MDA-MB-231) [µM] | GI50 [2] [µM] | GI50 [3] [µM] | GI50 [4] [µM] | Ratio IC50 (Homo sapiens [5]) | Ratio IC50 (Homo sapiens [6]) |
| --- | --- | --- | --- | --- | --- | --- | --- | --- | --- | --- |
| O=C(Nc1ccccc1)C1CCc2ccccc2N1 (stereo not given) | 4.22 | 85 | 97.1 | 72.9 | 108 | 110 | 59 | 109 | – | – |
| O=C(Nc1ccc(O)cc1)c1ccc2ccccc2n1 | – | – | 102 | – | – | – | – | – | – | – |
| O=C(Nc1ccccc1C(F)(F)F)C1CCc2ccccc2N1C(=O)c1ccccc1 (stereo not given) | – | 44 | 6.34 | 8.09 | 5.29 | 5.56 | 8.12 | 6.5 | – | – |
| O=C(Nc1ccc(O)cc1)C1CCc2ccccc2N1 (stereo not given) | 4.19 | 64 | > 100 | > 100 | > 100 | > 100 | > 100 | > 100 | – | – |
| O=C(Nc1ccccc1O)c1ccc2ccccc2n1 | – | – | 87.5 | – | – | – | – | – | – | – |
| CC(=O)N1c2ccccc2CCC1C(=O)Nc1ccccc1O (stereo not given) | – | 19 | 65.7 | 50.7 | 89.6 | 70.7 | 49.7 | 54.5 | – | – |
| O=C(Nc1cc(C(F)(F)F)cc(C(F)(F)F)c1)c1ccc2ccccc2n1 | – | – | 1.44 | – | – | – | – | – | – | – |
| S=C(S)N1CCCC1 [PYRROLIDINE DITHIOCARBAMATE] | 4.43 | – | – | – | – | – | – | – | – | – |
| COc1cc2c(cc1O)CCC(C(=O)Nc1ccccc1)O2 (stereo not given) | 4.28 | 72 | – | – | – | – | – | – | – | – |
| CCC(=O)N1c2ccccc2CCC1C(=O)Nc1ccccc1C(F)(F)F (stereo not given) | – | 43 | > 80 | > 80 | > 80 | > 80 | > 80 | > 80 | – | – |
| O=C(Nc1ccccc1)c1ccc2ccccc2n1 | – | – | 108 | – | – | – | – | – | – | – |
| CC(=O)N1c2ccccc2CCC1C(=O)Nc1ccccc1C(F)(F)F (stereo not given) | – | 32 | > 80 | > 80 | > 80 | > 80 | > 80 | > 80 | – | – |
| COc1cccc2c1C(=O)c1c(O)c3c(c(O)c1C2=O)C[C@@](O)(C(=O)CO)C[C@@H]3O[C@H]1C[C@H](N)[C@H](O)[C@H](C)O1 [DOXORUBICIN] | – | – | 0.0726 | 0.0995 | 0.112 | 0.0923 | 0.125 | 0.0854 | – | – |
| CCCCCCCCC(=O)N1c2ccccc2CCC1C(=O)Nc1ccccc1O (stereo not given) | – | 22 | 55.8 | 65 | 54.3 | 45.2 | 31.1 | 38.4 | – | – |
| COc1ccc(NC(=O)c2ccc3ccccc3n2)cc1 | – | – | 7.65 | – | – | – | – | – | – | – |
| O=C(Nc1ccccc1O)C1CCc2ccccc2N1 (stereo not given) | 4.08 | 57 | 2.23 | 3.99 | 5.26 | 4.31 | 2.68 | 5.61 | – | – |
| CCCC(=O)N1c2ccccc2CCC1C(=O)Nc1ccccc1O (stereo not given) | – | 41 | 43.1 | 50.6 | 38 | 72.5 | 35.4 | 58.3 | – | – |
| O=C(Nc1ccccc1C(F)(F)F)c1ccc2ccccc2n1 | – | – | > 90 | – | – | – | – | – | – | – |
| COc1ccc(NC(=O)C2CCc3ccccc3N2)cc1 (stereo not given) | 4.47 | > 100 | 55.7 | 38 | 51.4 | 56.9 | 51.9 | 50.2 | – | – |
| O=C(Nc1ccc(C(F)(F)F)cc1)c1ccc2ccccc2n1 | – | – | > 90 | – | – | – | – | – | – | – |
| CCC(=O)N1c2ccccc2CCC1C(=O)Nc1ccccc1O (stereo not given) | – | 31 | > 90 | > 90 | > 90 | > 90 | > 90 | > 90 | – | – |

Further lines, with some results ahead:

| pIC50 [1] | Compound | inhibition (RAW264.7) [%] | GI50 (NCI-H23) [µM] | GI50 (ACHN) [µM] | GI50 (MDA-MB-231) [µM] | GI50 [2] [µM] | GI50 [3] [µM] | GI50 [4] [µM] | Ratio IC50 (Homo sapiens [5]) | Ratio IC50 (Homo sapiens [6]) |
| --- | --- | --- | --- | --- | --- | --- | --- | --- | --- | --- |
| 6.15 | O=C(Nc1ccccc1C(F)(F)F)C1CCc2ccccc2N1C(=O)c1cccc(Cl)c1 (stereo not given) | 90 | 0.292 | 0.526 | 0.288 | 0.729 | 0.754 | 0.797 | 53 | 75 |
| 4.70 | O=C(Nc1cc(C(F)(F)F)cc(C(F)(F)F)c1)C1CCc2ccccc2N1C(=O)c1ccc(Cl)cc1 (stereo not given) | 92 | 0.889 | 2.57 | 2 | 4.23 | 1.66 | 2.22 | – | – |
| 4.57 | O=C(Nc1cc(C(F)(F)F)cc(C(F)(F)F)c1)C1CCc2ccccc2N1C(=O)c1cccc(Cl)c1 (stereo not given) | 68 | 0.42 | 0.813 | 1.19 | 1.05 | 0.56 | 0.625 | – | – |
| 5.85 | O=C(Nc1ccccc1O)C1CCc2ccccc2N1C(=O)c1ccccc1 (stereo not given) | > 100 | 3.49 | 4.26 | 4.21 | 5.69 | 3.78 | 3.83 | 26 | 37 |
| 5.57 | O=C(Nc1ccccc1C(F)(F)F)C1CCc2ccccc2N1C(=O)c1ccc(Cl)cc1 (stereo not given) | 92 | 0.307 | 0.824 | 0.533 | 0.786 | 0.551 | 0.839 | 13 | 19 |
| 4.29 | CCCCCCCCC(=O)N1c2ccccc2CCC1C(=O)Nc1cc(C(F)(F)F)cc(C(F)(F)F)c1 (stereo not given) | 58 | 3.23 | 4.52 | 7.53 | 7.43 | 2.23 | 4.97 | – | – |
| 4.59 | O=C(Nc1ccccc1C(F)(F)F)C1CCc2ccccc2N1 (stereo not given) | > 100 | 56.8 | 57.6 | 45.5 | 53.3 | 39.3 | 40.4 | – | – |
| 4.70 | O=C(Nc1ccccc1O)C1CCc2ccccc2N1C(=O)c1ccc(Cl)cc1 (stereo not given) | 82 | 19.2 | 19.6 | 19.6 | 25.1 | 13.4 | 20.2 | – | – |
| 4.11 | O=C(Nc1ccccc1O)C1CCc2ccccc2N1C(=O)c1cccc(Cl)c1 (stereo not given) | 58 | 11.6 | 17.2 | 10.6 | 23.3 | 11 | 23.1 | – | – |
| 4.17 | O=C(Nc1ccc(C(F)(F)F)cc1)C1CCc2ccccc2N1 (stereo not given) | 79 | 25.8 | 25 | 24.2 | 20.3 | 18.6 | 17.6 | – | – |
| 4.54 | O=C(Nc1cc(C(F)(F)F)cc(C(F)(F)F)c1)C1CCc2ccccc2N1C(=O)c1ccccc1 (stereo not given) | 66 | 2.13 | 2.92 | 2.43 | 3.5 | 1.68 | 3.54 | – | – |
| 4.64 | O=C(Nc1cc(C(F)(F)F)cc(C(F)(F)F)c1)C1CCc2ccccc2N1C(=O)c1ccccc1Cl (stereo not given) | 90 | 2.08 | 4.7 | 5.25 | 8.04 | 1.93 | 4.05 | – | – |
| 4.02 | CCCC(=O)N1c2ccccc2CCC1C(=O)Nc1ccccc1C(F)(F)F (stereo not given) | 51 | > 70 | > 70 | > 70 | > 70 | > 70 | > 70 | – | – |
| 4.59 | O=C(Nc1cc(C(F)(F)F)cc(C(F)(F)F)c1)C1CCc2ccccc2N1 (stereo not given) | > 100 | 8.41 | 8.19 | 8.27 | 8.12 | 8.76 | 8.7 | – | – |
| 4.70 | O=C(Nc1ccccc1O)C1CCc2ccccc2N1C(=O)c1ccccc1Cl (stereo not given) | 78 | 46.9 | 44.2 | 47.4 | 60 | 36.8 | 44.9 | – | – |
| 4.64 | CC(=O)N1c2ccccc2CCC1C(=O)Nc1cc(C(F)(F)F)cc(C(F)(F)F)c1 (stereo not given) | 85 | > 70 | > 70 | > 70 | > 70 | > 70 | > 70 | – | – |
| 4.70 | CCC(=O)N1c2ccccc2CCC1C(=O)Nc1cc(C(F)(F)F)cc(C(F)(F)F)c1 (stereo not given) | 91 | 7.82 | 7.72 | 7.28 | 8.54 | 7.22 | 7.62 | – | – |
| 4.57 | CCCCCCCCC(=O)N1c2ccccc2CCC1C(=O)Nc1ccccc1C(F)(F)F (stereo not given) | 63 | 4.22 | 8.33 | 3.35 | 4.32 | 6.18 | 7.7 | – | – |
| 4.70 | CCCC(=O)N1c2ccccc2CCC1C(=O)Nc1cc(C(F)(F)F)cc(C(F)(F)F)c1 (stereo not given) | 88 | 15 | 13.9 | 15.2 | 18.6 | 14.4 | 21.9 | – | – |
